# This is a sample that favours compounds with a hit; in the whole collection about 3% have one here.
# UCH37 DUB inh = blocks the human deubiquitinase UCH37; Q9Y5K5; 330,000 tested, 0.33% active; inhibition, % (no concentration beside the values); purified proteasome/UCH37, Ub-AMC cleavage fluorescence;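 active = mean inhibition over replicate wells above about 20%, limit read from the data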;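 note: 0% = compound-free wells with enzyme and 100% = wells lacking proteasome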
# Target sequence (Q9Y5K5 whole entry, looked up): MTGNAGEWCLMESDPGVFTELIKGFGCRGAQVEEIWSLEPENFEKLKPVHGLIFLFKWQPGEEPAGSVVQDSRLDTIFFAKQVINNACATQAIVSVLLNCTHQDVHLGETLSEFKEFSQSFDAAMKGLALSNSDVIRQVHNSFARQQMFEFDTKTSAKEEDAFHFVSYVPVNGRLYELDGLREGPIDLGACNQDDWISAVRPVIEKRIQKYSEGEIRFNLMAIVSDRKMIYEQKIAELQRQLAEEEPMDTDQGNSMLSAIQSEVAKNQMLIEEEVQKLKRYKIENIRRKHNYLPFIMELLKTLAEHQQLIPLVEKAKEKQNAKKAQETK
#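 system = Proteasome-associated human UCH37 deubiquitinase | amount = 0.15 nM proteasome as dispensed | medium = pH 7.4 Tris-HCl (50 mM) with ovalbumin, ATP-MgCl2, DTT | incubation = 30 min preincubation with enzyme, 25 min cleavage at room temperature | detection = AMC fluorescence 355/460 nm | read-out basis = percent inhibition | controls = no-proteasome and no-compound wells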
# Apaf-1 inh = blocks human Apaf-1 apoptosome activity. reconstituted apoptosome caspase-3 activity, DEVD-Rh110 fluorescence. inhibition, % at 20 µM. 330,000 tested, 0.71% active. AID 489030; active = inhibition of at least 40% at 20 µM;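 note: plate controls were DMSO wells for no effect and DEVD-CHO caspase inhibitor wells for full effect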
#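 System: Apoptosome proteins | Medium: Hepes pH 7.5 with detergent and BSA | Also added: Cytochrome c trigger plus (Z-DEVD)2-Rh110 caspase-3 substrate | Incubation: 30 min compound preincubation, 50 min activation, room temperature | Detection: Rhodamine 110 fluorescence at Ex 480/Em 540 nm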
# UBC13 polyUb = blocks human UBC13 polyubiquitin chain formation; TR-FRET; P61088; inhibition, % at 20 µM; 330,000 tested, 0.47% active; in the data active = inhibition above about 45%, passing the limit was not always enough
# Target sequence (P61088 whole entry, looked up): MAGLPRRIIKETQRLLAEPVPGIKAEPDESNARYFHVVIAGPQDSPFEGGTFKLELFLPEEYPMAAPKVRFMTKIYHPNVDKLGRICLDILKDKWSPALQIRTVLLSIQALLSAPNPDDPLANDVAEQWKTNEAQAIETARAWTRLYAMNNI
# MEKK3 PB1 HTS = modulators (inhibitors or enhancers) of MEK5 binding to human MEKK3 PB1 domain | Q99759 | bead-based flow cytometry, Alexa488-MEK5 binding to MEKK3; actives lie on both sides; 0 = blocked by unlabeled MEK5, 100 = vehicle | binding response (% of control), % at 10 µM | 290,000 tested, 1.4% active | AID 1529;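 active = binding response more than 3 SD above or below the average of its plate-row segment, actives on both sides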;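 note: Alexa488 bead fluorescence after subtracting the streptavidin-only scavenger bead signal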
# MEKK2 WT-MEK5 = raises or lowers MEK5 binding to wildtype human MEKK2 PB1 domain | binding response (% of control), % at 10 µM | Q9Y2U5 | bead flow cytometry, Alexa488-MEK5 binding to MEKK2 WT; actives lie on both sides | 290,000 tested, 1.1% active | AID 1531; in the data active = binding response below about 67% or above about 130%
# MEKK2 mut-MEK5 = signal of MEK5 binding to mutant human MEKK2 PB1 domain; bead flow cytometry, Alexa488-MEK5 binding to MEKK2 mutant; 290,000 tested, 0.35% active; percent response, % at 10 µM; AID 1530; in the data active = percent response above about 24%, passing the limit was not always enough
# MEKK2wt confirm = raises or lowers MEK5 binding to wildtype human MEKK2, retest; 5,900 tested, 2.4% active; shares compounds with MEKK3 PB1 HTS; bead flow cytometry, Alexa488-MEK5 binding to MEKK2 WT; actives lie on both sides; binding response (% of control), % at 10 µM; in the data active = binding response below about 16% or above about 210%; inactive = in between
# MEKK2mut-MEK5 = signal of MEK5 binding to mutant human MEKK2, retest. 5,900 tested, 2% active. percent response, % at 10 µM. bead flow cytometry, Alexa488-MEK5 binding to MEKK2 mutant. AID 1893. shares compounds with MEKK3 PB1 HTS; in the data active = percent response mostly above about 71%, no sharp cut-off; inactive = mostly below about 38%;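 note: higher means compound restores mutant binding toward wildtype level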
# MEKK3-MEK5 inh = MEKK3-MEK5 PB1 inhibition, single concentration confirmation; 5,900 tested, 1.8% active; AID 1894; binding response (% of control), % at 10 µM; shares compounds with MEKK3 PB1 HTS; bead flow cytometry, Alexa488-MEK5 binding to MEKK3; active compounds read low;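 active = binding response below 72% of control, or above a set upper limit, though filed actives all read lower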;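 note: 100% = DMSO only wells and 0% = binding blocked by excess unlabeled MEK5; lower values mean stronger disruption of MEK5 binding to MEKK3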
# An asterisk follows results filed as active; . = not tested or not shown; [ ] = another dose, or the depositor's remark.
SMILES,UCH37 DUB inh,Apaf-1 inh,UBC13 polyUb,MEKK3 PB1 HTS,MEKK2 WT-MEK5,MEKK2 mut-MEK5,MEKK2wt confirm,MEKK2mut-MEK5,MEKK3-MEK5 inh
COc1ccc(C2NCCc3c2[nH]c2ccccc32)cc1CN1CCc2cc(OC)c(OC)cc2C1C (stereo not given),3.5,.,.,107.0,172.0*,20.0,216.0*,81.0*,117.0
CCOc1ccccc1-n1c(SCC(=O)N2CCCc3ccccc32)nnc1-c1cccnc1,2.0,10.0,9.5,132.0*,104.0,-1.0,112.0,4.0,105.0
CC(C)c1ccc(NC(=O)CSc2nc3c(c(=O)[nH]2)CCC3)cc1,.,.,.,104.0,102.0,2.0,.,.,.
NC(=O)[C@H](Cc1cc2ccccc2s1)NC(=O)[C@@H]1CC2(CC(c3cccc(NC(=O)[C@@H]4CCC(=O)N4)c3)=NO2)CN1C(=O)/C=C/Sc1ccccc1 (stereo not given in full),3.1,36.7,-38.0,101.0,99.0,-4.0,.,.,.
O=C(c1ccccc1)c1nnc(-c2ccccc2F)o1,0.3,5.7,-4.3,0.0*[inhibitor],-1.0*[inhibitor],-16.0,106.0,2.0,106.0
Cc1cc(NC(=O)COC(=O)COc2ccc3c(c2)CCC3)no1,6.7,2.2,5.4,132.0*,131.0,11.0,105.0,2.0,104.0
CCOC(=O)c1cc2cc([N+](=O)[O-])ccc2oc1=O,3.8,5.6,-22.2,75.0*[inhibitor],76.0,-28.0,102.0,7.0,100.0
COc1ccccc1NC(=O)Cn1nnc(-c2ccccc2NC(=O)c2cc3ccccc3oc2=O)n1,-0.6,3.4,-1.4,76.0*[inhibitor],81.0,-7.0,98.0,-1.0,99.0
COCCn1c(=NC(=O)C(C)(C)C)sc2cc([N+](=O)[O-])ccc21,2.8,7.8,2.0,72.0*[inhibitor],95.0,-1.0,101.0,-1.0,101.0
O=C(O)CCCC(=O)N1N=C(c2ccccc2)CC1c1ccc2nccnc2c1 (stereo not given),2.8,4.7,3.9,136.0*,106.0,2.0,99.0,2.0,99.0
COC(=O)c1cc(Br)ccc1OC(=O)c1cccnc1,2.7,-0.3,-1.7,0.0*[inhibitor],0.0*[inhibitor],-17.0,102.0,1.0,100.0
COc1ccccc1CCNC(=O)c1ccccc1SCC(=O)N1CCCC1,1.7,-13.5,5.8,.,.,.,.,.,.
O=C1CCCc2c1sc1nc3n(c(=O)c21)CCCCC3,5.1,-2.8,-5.1,114.0,139.0*,14.0,97.0,-3.0,100.0
CN(C)c1ccc(/C=C(\C#N)C(=O)Nc2nc3c(s2)CCN(Cc2ccccc2)C3)cc1,6.6,20.1,-216.7,97.0,71.0*[inhibitor],-22.0,98.0,7.0,106.0
CCOC(=O)N1CCC(N2C(=O)c3ccccc3C2Nc2cc(C)cc(C)c2)CC1 (stereo not given),1.1,11.0,-9.1,128.0*,115.0,31.0,92.0,-10.0,96.0
Cc1cc(N/C=C(\C#N)S(=O)(=O)c2ccccc2Cl)nc(C)n1,5.6,-14.6,-0.9,97.0,95.0,-2.0,.,.,.
Cc1ccc(SCC(=O)NCC2CCCO2)cc1 (stereo not given),-2.0,-11.2,1.6,96.0,94.0,-10.0,.,.,.
CC1=NN(c2ccccc2)C(=O)/C1=C/c1ccc[nH]1,9.2,-138.2,-35.0,105.0,106.0,-1.0,.,.,.
Cc1oc2c(CN3CCOCC3)c(O)ccc2c(=O)c1-c1ccc(Cl)cc1,-313.6,-3.1,9.7,38.0*[inhibitor],44.0*[inhibitor],-16.0,107.0,7.0,101.0
COc1cccc(NC(=O)c2cc3ccccc3oc2=O)c1,6.0,-5.1,-3.3,106.0,103.0,3.0,.,.,.
CCc1cccc2c(C(=O)COC(=O)c3cccc(S(=O)(=O)N(C)C4CCCCC4)c3)c[nH]c12,6.9,11.0,0.5,132.0*,100.0,2.0,116.0,6.0,96.0
CCOC(=O)C1CCCN(S(=O)(=O)c2ccc(S(=O)(=O)N3CCCC3)cc2)C1 (stereo not given),.,8.6,-4.5,.,.,.,.,.,.
CC(=O)N[C@H]1[C@H](OC2CCCCC2)O[C@H](COC(C)=O)[C@@H](OC(C)=O)[C@@H]1OC(C)=O,0.5,1.6,2.1,102.0,98.0,0.0,.,.,.
Cc1ccc2c(c1)C1CN(C)CCC1N2C(=O)COc1ccc(N(C)S(=O)(=O)c2cccs2)cc1 (stereo not given),1.4,-2.4,20.6,76.0,83.0,-18.0,.,.,.
CC(C)c1ccc(NC(=O)CN2CCN(c3ccccn3)CC2)cc1,2.6,7.5,-1.6,103.0,105.0,1.0,.,.,.
SMILES,UCH37 DUB inh,Apaf-1 inh,UBC13 polyUb,MEKK3 PB1 HTS,MEKK2 WT-MEK5,MEKK2 mut-MEK5,MEKK2wt confirm,MEKK2mut-MEK5,MEKK3-MEK5 inh
O=C(CSc1ccccc1C(=O)NCc1ccccc1)NC1CCCCCCC1,0.7,9.6,7.6,131.0*,101.0,0.0,101.0,-5.0,102.0
N=C(N)SCc1nc2ccccc2c(=O)n1-c1ccccc1Cl,-18.3,5.2,6.2,135.0*,128.0,10.0,100.0,2.0,102.0
CCN(CC(=O)Nc1cc(S(=O)(=O)N2CCCCC2)ccc1Cl)Cc1ccccc1,-1.0,20.1,-1.5,.,.,.,.,.,.
CC1=C[C@@H](C)[C@@H](c2ccccc2)OC1=O,1.4,-4.7,3.4,78.0*[inhibitor],88.0,-6.0,102.0,14.0,105.0
COc1ccccc1C(=O)Nc1ccc(S(=O)(=O)N2CCOCC2)cc1,2.9,5.8,6.4,107.0,103.0,24.0*,97.0,1.0,105.0
N#CCC(=O)Nc1ccc(C(=O)OCC(=O)Nc2ccccc2-c2ccccc2)cc1,-1.1,8.0,-4.5,141.0*,121.0,33.0,103.0,2.0,102.0
O=C(/C=C/c1ccco1)Nc1cccc2cccnc12,7.9,8.0,-16.0,62.0*[inhibitor],91.0,0.0,96.0,-4.0,100.0
O=C1C[C@H](NC(=O)OCc2ccccc2)CO1,2.1,0.9,5.4,.,.,.,.,.,.
CC(C)(C)C(=O)Nc1ccc2oc(-c3cc(F)c(F)cc3Cl)nc2c1,-9.4,13.2,12.5,1.0*[inhibitor],1.0*[inhibitor],-19.0,103.0,-2.0,100.0

# Source: PubChem BioAssay (several laboratories)
